Results as given in ChEMBL document CHEMBL2346575, “Potential CRF1R PET imaging agents: 1-fluoroalkylsubstituted 5-halo-3-(arylamino)pyrazin-2(1H)-ones” (Bioorg Med Chem Lett, 2013).

What was measured:
[1] = target: T1, Corticotropin-releasing factor receptor 1 (Rattus norvegicus, UniProt P35353); experiment: Displacement of [125I]-o-CRF from CRF1 receptor in rat frontal cortex homogenate after 2 hrs by gamma counting; assay type: tissue-based
T1 sequence (P35353 whole entry): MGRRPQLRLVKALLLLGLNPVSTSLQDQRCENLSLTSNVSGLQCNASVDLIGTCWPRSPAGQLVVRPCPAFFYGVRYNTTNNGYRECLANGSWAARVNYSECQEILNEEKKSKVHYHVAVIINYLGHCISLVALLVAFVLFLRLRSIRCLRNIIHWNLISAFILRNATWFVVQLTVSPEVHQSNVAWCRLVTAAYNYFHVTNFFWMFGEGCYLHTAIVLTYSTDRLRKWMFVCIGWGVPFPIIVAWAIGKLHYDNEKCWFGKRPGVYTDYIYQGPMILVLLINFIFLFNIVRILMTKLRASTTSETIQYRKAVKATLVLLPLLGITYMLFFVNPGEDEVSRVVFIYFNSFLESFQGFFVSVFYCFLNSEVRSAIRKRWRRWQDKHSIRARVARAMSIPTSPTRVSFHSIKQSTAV
How it was run: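 Rat frontal cortex, thawed in 50 mM HEPES (pH 7.0 at 23 °C) with 10 mM MgCl2, 2 mM EGTA and protease inhibitors, then homogenized, spun twice at 32,000×g for 30 min and stored at -70 °C. Membranes (25 µg/well) incubated with 150 pM 125I-o-CRF and test drug, 2 h at 21 °C. Filtered on PEI-treated GF/B, washed with cold PBS/0.01% Triton X-100. Nonspecific binding with 1 µM DMP696.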

[2] = Lipophilicity, log D of the compound in octanol-phosphate buffer at pH 7.4 after 30 to 40 mins by shake flask method; assay type: physicochemical
How it was run: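 Phosphate buffer (25 mM, pH ~7.4) and octanol were pre-saturated overnight. Sample (1.0 mg) in 1 mL octanol added to 50 mL octanol-saturated buffer, shaken hard 30–40 min, then left until the layers separated. Each phase analyzed twice by HPLC.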

[3] = Metabolic stability in baboon after 9 mins; assay type: ADME, organism-based, Papio; conditions: in vivo, read-out: Stability
Cerebellum = experiment: Drug uptake in rat cerebellum after 30 mins; assay type: ADME, tissue-based; conditions: in vivo, 0.5 h
Cortex = experiment: Drug uptake in rat cortex after 30 mins; assay type: ADME, tissue-based; conditions: in vivo, 0.5 h
[4] = Metabolic stability in baboon after 13 mins; assay type: ADME, organism-based, Papio; conditions: in vivo, read-out: Stability
[5] = Drug uptake in rat pituitary gland; assay type: ADME, tissue-based; conditions: in vivo

SMILES | IC50 [1] | logD [2] | other results
CCCN(CCC)c1cc(C)nc2c(-c3ccc(N(C)[11CH3])nc3)c(C)nn12 | – | – | remaining at 0.15 h [3]: 50%
COCCN(CCOC)c1nc(C)nc2c(-c3ccc([76Br])cc3Cl)c(C)nn12 | – | – | Drug uptake (Cerebellum): 0.29 % ID/g; Drug uptake (Cortex): 0.32 % ID/g
COc1nc(C)c(Nc2nc(Cl)cn(C(CCF)C3CC3)c2=O)c(OC)n1 (racemic) | 53 nM | 2.9 | –
COc1nc(Cl)nc(C)c1Nc1nc(Cl)cn([C@@H](COCCF)C2CC2)c1=O | 19 nM | 3.3 | –
N#Cc1cc(F)c(Nc2nc(Cl)cn([C@@H](COCCF)C3CC3)c2=O)cc1F | > 1000 nM | 4.6 | –
COCCN(CCO[11CH3])c1cc(C)nc2c(-c3ccc(N(C)C)nc3)c(C)nn12 [[11C]DMP696] | – | – | remaining at 13 min [4]: 50%
COc1nc(Cl)nc(C)c1Nc1nc(Br)cn([C@@H](COCCF)C2CC2)c1=O | 14 nM | 3.4 | –
CCN(CCCC[18F])c1nc(C)nc2c1c(C)cn2-c1c(C)cc(C)cc1C [[18F]FBPPA] | – | – | Drug uptake [5]: 5.59%

The next lines start with results.

IC50 [1] | logD [2] | SMILES | other results
5 nM | 3.6 | N#Cc1cc(Cl)c(Nc2nc(Cl)cn([C@@H](COCCF)C3CC3)c2=O)c(Cl)c1 | –
1.1 nM | 4.5 | COc1cc(C)c(Nc2nc(Cl)cn([C@@H](CF)C3CC3)c2=O)cc1C | –
0.61 nM | 4.2 | COc1cc(C)c(Nc2nc(C)cn([C@@H](CF)C3CC3)c2=O)cc1C | –
0.46 nM | 4.1 | COc1cc(Cl)c(Nc2nc(Br)cn([C@@H](COCCF)C3CC3)c2=O)c(Cl)c1 | –
3.2 nM | 4 | COc1cc(Cl)c2c(c1)CCN2c1nc(Cl)cn([C@@H](COCCF)C2CC2)c1=O | –
7.4 nM | 3.4 | Cc1cc(C#N)cc(C)c1Nc1nc(Cl)cn([C@@H](COCCF)C2CC2)c1=O | –
0.46 nM | 4.6 | COc1cc(C)c(Nc2nc(Cl)cn([C@@H](COCCF)C3CC3)c2=O)cc1C | –
7.7 nM | 3.4 | COc1cc(Cl)c(Nc2nc(C#N)cn([C@@H](COCCF)C3CC3)c2=O)c(Cl)c1 | –
4.5 nM | 3.7 | Cc1cc(C#N)cc(Cl)c1Nc1nc(Cl)cn([C@@H](COCCF)C2CC2)c1=O | –
4.7 nM | 4.1 | COc1nc(C)c(Nc2nc(C)cn([C@@H](CF)C3CC3)c2=O)cc1C | –
0.6 nM | 4 | COc1cc(Cl)c(Nc2nc(Cl)cn([C@@H](COCCF)C3CC3)c2=O)c(Cl)c1 | –
